Experiment [1] has as its target TGF-beta receptor type-2 (Homo sapiens) (UniProt P37173). The experiment in a line: Inhibition of human recombinant TGFbR2 at 40 nM related to control ULK1.
Experiment [2] has as its target T1, cGMP-dependent protein kinase 1 (Homo sapiens) (UniProt Q13976).
T1 sequence (whole entry): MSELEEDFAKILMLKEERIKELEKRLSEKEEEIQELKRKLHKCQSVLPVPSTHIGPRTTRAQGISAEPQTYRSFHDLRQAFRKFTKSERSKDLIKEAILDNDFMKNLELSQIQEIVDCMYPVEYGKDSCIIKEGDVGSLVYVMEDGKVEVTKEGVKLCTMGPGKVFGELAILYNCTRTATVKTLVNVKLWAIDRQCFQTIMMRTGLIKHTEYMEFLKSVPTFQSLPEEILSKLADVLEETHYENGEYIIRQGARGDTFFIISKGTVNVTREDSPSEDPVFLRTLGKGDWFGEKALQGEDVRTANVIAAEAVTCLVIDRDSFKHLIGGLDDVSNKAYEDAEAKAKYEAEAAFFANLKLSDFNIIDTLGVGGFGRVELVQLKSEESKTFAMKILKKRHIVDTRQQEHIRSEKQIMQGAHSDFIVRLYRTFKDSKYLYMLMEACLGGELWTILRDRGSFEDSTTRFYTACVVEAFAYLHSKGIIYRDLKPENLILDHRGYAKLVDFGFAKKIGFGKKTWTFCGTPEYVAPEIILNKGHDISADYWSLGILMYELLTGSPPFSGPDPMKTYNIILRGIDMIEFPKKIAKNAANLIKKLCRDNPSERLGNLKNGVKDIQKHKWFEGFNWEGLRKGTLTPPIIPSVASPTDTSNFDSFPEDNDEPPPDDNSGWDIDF
Nature of the experiment: Inhibition of human recombinant PKG1 at 40 nM in presence of ATP by radiometric assay relative to control.

Experiment [3] deals with T2, Serine/threonine-protein kinase tousled-like 1 (Homo sapiens) (UniProt Q9UKI8).
T2 sequence (whole entry): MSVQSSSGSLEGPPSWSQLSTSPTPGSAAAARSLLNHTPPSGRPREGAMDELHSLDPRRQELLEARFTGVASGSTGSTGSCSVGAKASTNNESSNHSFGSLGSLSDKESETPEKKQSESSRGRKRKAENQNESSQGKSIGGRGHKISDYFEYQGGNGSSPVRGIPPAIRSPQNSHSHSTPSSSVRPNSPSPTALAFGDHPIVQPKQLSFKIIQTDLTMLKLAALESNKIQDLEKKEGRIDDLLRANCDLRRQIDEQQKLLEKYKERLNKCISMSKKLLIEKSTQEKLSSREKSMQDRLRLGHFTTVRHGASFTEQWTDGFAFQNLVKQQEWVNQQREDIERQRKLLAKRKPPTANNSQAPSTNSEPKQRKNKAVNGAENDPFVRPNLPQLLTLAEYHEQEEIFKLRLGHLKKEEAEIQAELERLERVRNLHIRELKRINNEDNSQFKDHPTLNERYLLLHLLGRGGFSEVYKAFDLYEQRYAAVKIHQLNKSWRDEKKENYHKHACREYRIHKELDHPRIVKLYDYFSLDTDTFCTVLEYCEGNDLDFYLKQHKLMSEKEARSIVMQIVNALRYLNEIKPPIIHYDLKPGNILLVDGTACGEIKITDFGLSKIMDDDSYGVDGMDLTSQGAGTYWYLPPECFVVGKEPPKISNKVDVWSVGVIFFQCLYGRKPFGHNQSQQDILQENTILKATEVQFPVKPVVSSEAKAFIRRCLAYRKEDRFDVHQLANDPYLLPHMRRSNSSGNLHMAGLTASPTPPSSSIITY
The experiment in a line: Inhibition of human recombinant TLK1 at 500 nM related to control ULK1.

In experiment [4] the target is Calcium/calmodulin-dependent protein kinase type 1G (Homo sapiens) (UniProt Q96NX5). The experiment in a line: Inhibition of human recombinant CaMK1g at 500 nM in presence of ATP by radiometric assay relative to control.
Chain of Calcium/calmodulin-dependent protein kinase type 1G (Homo sapiens) (Q96NX5 whole entry): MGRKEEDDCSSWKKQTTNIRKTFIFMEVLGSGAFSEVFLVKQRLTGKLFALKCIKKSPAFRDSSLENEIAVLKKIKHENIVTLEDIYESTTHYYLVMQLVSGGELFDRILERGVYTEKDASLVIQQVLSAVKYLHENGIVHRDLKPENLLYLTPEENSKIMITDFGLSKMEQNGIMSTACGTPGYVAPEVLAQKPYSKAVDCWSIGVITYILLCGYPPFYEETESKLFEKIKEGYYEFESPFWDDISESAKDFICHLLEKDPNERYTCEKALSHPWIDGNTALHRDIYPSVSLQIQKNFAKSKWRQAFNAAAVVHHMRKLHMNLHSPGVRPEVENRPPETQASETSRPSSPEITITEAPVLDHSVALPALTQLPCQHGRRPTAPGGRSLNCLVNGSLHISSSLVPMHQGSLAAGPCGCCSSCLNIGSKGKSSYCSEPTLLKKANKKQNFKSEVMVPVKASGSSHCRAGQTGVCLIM
Experiment [5] has as its target Mitogen-activated protein kinase kinase kinase 9 (Homo sapiens) (UniProt P80192). Nature of the experiment: Inhibition of human recombinant MLK1 at 500 nM related to control ULK1.
For experiment [6], the target named is [Pyruvate dehydrogenase (acetyl-transferring)] kinase isozyme 4, mitochondrial (Homo sapiens) (UniProt Q16654). The experiment in a line: Inhibition of human recombinant PDHK4 at 500 nM related to control ULK1.
The target of experiment [7] is Eukaryotic translation initiation factor 2-alpha kinase 1 (Homo sapiens) (UniProt Q9BQI3). Nature of the experiment: Inhibition of human recombinant HRI at 500 nM related to control ULK1.
Chain of Eukaryotic translation initiation factor 2-alpha kinase 1 (Homo sapiens) (Q9BQI3 whole entry): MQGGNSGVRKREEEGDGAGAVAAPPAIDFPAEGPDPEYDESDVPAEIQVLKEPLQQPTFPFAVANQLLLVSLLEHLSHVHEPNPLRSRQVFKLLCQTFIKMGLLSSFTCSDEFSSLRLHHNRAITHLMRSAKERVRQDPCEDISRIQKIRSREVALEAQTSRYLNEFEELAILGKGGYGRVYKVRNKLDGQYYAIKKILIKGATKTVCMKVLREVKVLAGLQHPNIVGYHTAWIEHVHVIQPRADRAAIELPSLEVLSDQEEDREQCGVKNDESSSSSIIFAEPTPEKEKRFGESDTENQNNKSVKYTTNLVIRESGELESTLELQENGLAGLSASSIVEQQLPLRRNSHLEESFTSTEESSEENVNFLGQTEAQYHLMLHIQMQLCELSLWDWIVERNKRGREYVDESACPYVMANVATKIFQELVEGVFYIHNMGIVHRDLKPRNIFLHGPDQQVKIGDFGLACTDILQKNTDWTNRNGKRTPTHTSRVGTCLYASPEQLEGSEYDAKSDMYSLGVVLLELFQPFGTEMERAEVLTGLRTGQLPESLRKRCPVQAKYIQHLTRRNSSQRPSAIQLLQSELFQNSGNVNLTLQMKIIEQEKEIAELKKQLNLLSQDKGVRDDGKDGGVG
Experiment [8] concerns the target Macrophage colony-stimulating factor 1 receptor (Homo sapiens) (UniProt P07333). Nature of the experiment: Inhibition of human recombinant FMS at 500 nM in presence of ATP by radiometric assay relative to control.
In experiment [9] the target is Serine/threonine-protein kinase N2 (Homo sapiens) (UniProt Q16513). Nature of the experiment: Inhibition of human recombinant PKN2 at 500 nM related to control ULK1.
Chain of Serine/threonine-protein kinase N2 (Homo sapiens) (Q16513 whole entry, looked up): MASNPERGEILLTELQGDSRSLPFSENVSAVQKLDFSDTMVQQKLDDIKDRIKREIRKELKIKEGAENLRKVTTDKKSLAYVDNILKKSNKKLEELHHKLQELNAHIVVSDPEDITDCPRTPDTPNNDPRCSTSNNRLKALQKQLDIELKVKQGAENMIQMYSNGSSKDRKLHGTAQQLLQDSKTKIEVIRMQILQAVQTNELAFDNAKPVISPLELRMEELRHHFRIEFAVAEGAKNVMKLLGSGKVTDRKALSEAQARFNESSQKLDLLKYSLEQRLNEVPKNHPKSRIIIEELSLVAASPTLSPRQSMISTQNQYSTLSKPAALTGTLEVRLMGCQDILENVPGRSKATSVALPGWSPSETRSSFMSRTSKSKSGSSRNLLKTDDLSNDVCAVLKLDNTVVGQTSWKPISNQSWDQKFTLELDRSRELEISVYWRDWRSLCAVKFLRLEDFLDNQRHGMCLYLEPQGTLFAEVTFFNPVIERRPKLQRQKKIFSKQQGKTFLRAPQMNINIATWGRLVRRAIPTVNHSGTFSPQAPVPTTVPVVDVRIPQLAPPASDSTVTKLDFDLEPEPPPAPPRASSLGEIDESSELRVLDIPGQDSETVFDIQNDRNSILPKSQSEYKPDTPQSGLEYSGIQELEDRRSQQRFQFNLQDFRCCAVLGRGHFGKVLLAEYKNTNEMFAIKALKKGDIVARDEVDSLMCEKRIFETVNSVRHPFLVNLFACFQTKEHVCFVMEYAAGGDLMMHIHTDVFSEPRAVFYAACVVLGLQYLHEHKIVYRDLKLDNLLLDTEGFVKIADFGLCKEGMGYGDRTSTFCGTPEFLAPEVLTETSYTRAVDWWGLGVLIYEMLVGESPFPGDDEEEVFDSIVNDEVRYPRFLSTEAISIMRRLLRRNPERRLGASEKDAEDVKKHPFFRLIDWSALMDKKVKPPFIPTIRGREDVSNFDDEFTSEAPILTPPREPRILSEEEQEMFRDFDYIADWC
Experiment [10] addresses Receptor-type tyrosine-protein kinase FLT3 (Homo sapiens) (UniProt P36888). Nature of the experiment: Inhibition of human recombinant FLT3 at 15 nM related to control ULK1.
Experiment [11] deals with T3, Serine/threonine-protein kinase NLK (Homo sapiens) (UniProt Q9UBE8).
T3 sequence (whole entry): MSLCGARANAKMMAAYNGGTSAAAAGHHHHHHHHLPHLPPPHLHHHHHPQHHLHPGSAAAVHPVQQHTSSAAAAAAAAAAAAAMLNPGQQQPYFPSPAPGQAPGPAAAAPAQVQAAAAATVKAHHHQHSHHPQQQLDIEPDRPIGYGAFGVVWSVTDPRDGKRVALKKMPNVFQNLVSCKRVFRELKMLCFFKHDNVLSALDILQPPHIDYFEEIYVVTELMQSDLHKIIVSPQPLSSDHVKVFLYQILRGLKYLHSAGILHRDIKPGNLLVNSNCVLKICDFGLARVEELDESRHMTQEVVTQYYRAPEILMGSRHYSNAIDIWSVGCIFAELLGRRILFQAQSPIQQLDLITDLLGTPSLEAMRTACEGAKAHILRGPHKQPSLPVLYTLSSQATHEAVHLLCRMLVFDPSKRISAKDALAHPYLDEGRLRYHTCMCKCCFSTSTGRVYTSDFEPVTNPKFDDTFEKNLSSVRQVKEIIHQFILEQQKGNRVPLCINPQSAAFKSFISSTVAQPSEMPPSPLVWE
The experiment in a line: Inhibition of human recombinant NLK at 15 nM in presence of ATP by radiometric assay relative to control.

Experiment [12] deals with Tyrosine-protein kinase ABL2 (Homo sapiens) (UniProt P42684). The experiment in a line: Inhibition of human recombinant ABL2 at 15 nM in presence of ATP by radiometric assay relative to control. The gist of the method:
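Panel of 327 recombinant human kinases in radiometric activity assays, each screened in duplicate at a single inhibitor concentration; percent activity remaining relative to vehicle control, percent inhibition taken as 100 minus activity remaining.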

Experiment [13] deals with Serine/threonine-protein kinase 32B (Homo sapiens) (UniProt Q9NY57). Nature of the experiment: Inhibition of human recombinant YANK2 at 15 nM in presence of ATP by radiometric assay relative to control.

Molecules are shown by their SMILES.

Chain of Mitogen-activated protein kinase kinase kinase 9 (Homo sapiens) (P80192 whole entry, looked up): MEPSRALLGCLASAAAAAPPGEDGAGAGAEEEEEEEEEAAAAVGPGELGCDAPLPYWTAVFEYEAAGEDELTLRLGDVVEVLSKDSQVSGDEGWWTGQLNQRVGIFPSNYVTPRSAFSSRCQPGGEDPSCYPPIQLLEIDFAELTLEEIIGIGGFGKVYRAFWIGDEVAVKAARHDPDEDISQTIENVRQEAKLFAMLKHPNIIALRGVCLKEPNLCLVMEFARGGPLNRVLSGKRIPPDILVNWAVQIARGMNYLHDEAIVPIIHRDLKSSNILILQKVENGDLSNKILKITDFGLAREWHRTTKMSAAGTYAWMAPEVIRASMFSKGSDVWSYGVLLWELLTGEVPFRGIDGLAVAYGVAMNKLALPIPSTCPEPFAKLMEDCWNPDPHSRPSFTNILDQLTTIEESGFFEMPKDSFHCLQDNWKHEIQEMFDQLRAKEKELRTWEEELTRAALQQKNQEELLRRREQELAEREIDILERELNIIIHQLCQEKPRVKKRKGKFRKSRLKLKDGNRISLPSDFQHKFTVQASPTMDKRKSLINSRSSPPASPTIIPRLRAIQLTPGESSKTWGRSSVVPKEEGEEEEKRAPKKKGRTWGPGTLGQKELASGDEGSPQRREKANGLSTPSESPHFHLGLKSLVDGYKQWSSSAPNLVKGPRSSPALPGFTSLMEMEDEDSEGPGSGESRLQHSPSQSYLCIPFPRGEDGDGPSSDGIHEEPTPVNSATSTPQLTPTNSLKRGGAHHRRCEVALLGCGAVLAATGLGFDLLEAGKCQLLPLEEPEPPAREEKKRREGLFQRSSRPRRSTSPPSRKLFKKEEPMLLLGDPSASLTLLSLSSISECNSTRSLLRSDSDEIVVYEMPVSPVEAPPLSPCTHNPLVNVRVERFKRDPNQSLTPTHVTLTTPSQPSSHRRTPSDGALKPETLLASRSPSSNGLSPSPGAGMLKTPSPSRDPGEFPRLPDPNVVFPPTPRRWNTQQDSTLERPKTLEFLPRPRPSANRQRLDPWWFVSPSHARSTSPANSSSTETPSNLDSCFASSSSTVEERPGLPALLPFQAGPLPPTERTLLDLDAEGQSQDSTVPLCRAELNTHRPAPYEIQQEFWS
Chain of Macrophage colony-stimulating factor 1 receptor (Homo sapiens) (P07333 whole entry): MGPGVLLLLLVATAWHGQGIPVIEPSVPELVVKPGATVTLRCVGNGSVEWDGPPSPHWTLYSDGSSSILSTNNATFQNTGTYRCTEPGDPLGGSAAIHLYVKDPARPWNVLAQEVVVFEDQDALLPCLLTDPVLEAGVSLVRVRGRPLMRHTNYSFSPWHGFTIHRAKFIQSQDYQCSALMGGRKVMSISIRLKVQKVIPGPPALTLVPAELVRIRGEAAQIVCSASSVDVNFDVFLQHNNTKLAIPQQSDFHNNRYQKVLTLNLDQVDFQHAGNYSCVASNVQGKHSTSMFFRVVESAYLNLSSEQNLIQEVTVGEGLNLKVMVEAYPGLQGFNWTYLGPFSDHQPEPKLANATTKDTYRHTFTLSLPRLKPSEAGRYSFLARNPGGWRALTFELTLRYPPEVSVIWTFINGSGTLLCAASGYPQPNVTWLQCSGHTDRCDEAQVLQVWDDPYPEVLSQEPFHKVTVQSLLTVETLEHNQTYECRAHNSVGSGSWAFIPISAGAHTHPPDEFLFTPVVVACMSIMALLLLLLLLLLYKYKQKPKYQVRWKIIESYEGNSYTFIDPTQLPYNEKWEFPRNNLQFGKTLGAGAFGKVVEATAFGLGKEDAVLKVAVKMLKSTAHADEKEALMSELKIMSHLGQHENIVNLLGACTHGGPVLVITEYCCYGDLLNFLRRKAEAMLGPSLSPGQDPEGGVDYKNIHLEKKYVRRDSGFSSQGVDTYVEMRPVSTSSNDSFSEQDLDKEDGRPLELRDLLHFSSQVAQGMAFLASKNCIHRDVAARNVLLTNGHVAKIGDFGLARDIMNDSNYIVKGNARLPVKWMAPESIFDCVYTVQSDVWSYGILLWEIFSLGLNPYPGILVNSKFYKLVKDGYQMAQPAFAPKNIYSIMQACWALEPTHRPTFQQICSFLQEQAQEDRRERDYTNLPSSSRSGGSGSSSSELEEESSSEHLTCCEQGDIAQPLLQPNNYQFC
Chain of TGF-beta receptor type-2 (Homo sapiens) (P37173 whole entry): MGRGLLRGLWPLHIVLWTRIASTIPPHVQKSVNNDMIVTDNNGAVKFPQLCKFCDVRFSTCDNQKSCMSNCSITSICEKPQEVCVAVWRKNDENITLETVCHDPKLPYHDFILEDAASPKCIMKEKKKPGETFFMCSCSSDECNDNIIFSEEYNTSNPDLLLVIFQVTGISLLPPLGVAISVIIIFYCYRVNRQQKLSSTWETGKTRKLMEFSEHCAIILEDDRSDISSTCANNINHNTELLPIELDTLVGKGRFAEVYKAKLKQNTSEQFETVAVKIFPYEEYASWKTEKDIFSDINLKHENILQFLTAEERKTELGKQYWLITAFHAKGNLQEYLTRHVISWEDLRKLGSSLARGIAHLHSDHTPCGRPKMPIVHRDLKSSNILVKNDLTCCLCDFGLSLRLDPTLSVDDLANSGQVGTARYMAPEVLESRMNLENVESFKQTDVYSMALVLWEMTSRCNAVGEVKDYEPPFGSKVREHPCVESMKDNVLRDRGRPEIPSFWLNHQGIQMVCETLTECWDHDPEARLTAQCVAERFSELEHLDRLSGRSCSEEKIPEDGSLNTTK

The term inhibition denotes the change of the read-out against control, counted positive when it falls. As for `O=C(N[C@@H](C1CC1)C(F)(F)F)c1cc(-c2cnn3cc(-c4ccc(F)cc4)cnc23)cs1`, in [1], the fold change (FC) came to 0.64. Further, in experiment [2], the inhibition was found to be 6%.
For the compound `CNC(=O)c1ccccc1Oc1nc(Nc2cc(OC)c(OC)c(OC)c2)ncc1Br`, the fold change (FC) in experiment [3] is 0; in experiment [5], 1.18; in experiment [6], 0.07; in experiment [7], 0; in [9] it was 0. Besides, the results for the inhibition in experiment [4] and in experiment [8] were 6% and 19%, respectively.
As for `CC(C)[C@H](NC(=O)c1cc(-c2cnn3cc(-c4ccc(OCCN5CCCCC5)cc4)cnc23)cs1)C(F)(F)F`, in [10], the fold change (FC) came to 0.77. Moreover, the inhibition turned out to be 9% in experiment [11], 42% in experiment [12] and 0% in experiment [13].

These data come from ChEMBL document CHEMBL5653631, “A Potent and Selective ULK1 Inhibitor Suppresses Autophagy and Sensitizes Cancer Cells to Nutrient Stress” (iScience, 2018).
